Results reported in publication PMC9054024 (Science Advances, 2022).
Ends that are not written are not given here. * marks the point of attachment. Biotin = O=C1N[C@H]2[C@H](CS[C@H]2CCCCC(=O)*)N1

What was measured:
HCT116 and Colo320 cells = assay: Viability assay; type: cell-based, human; conditions: 48 hours; for effect of addition of cholesterol on viability: 20 μM compound ± cholesterol 20 μM; for cell viability compared to vehicle controls: 20 μM
Summary of the method: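 HCT116 and Colo320 cells were treated 48 h with the indicated agents at 20 μM, including water-soluble cholesterol, alone or combined. Viability was measured by CellTiter-Glo luminescence in triplicate and expressed relative to vehicle-treated cells.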

β-catenin/BCL9 complexes = molecular target: T1, β-catenin/BCL9 complexes (Homo sapiens, UniProt P35222); assay: BCL9 Co-IP assay in Colo320 and HCT116 cells; type: cell-based; conditions: Colo320 and HCT116, 16 hours
T1 sequence (P35222 2-781 limits assumed): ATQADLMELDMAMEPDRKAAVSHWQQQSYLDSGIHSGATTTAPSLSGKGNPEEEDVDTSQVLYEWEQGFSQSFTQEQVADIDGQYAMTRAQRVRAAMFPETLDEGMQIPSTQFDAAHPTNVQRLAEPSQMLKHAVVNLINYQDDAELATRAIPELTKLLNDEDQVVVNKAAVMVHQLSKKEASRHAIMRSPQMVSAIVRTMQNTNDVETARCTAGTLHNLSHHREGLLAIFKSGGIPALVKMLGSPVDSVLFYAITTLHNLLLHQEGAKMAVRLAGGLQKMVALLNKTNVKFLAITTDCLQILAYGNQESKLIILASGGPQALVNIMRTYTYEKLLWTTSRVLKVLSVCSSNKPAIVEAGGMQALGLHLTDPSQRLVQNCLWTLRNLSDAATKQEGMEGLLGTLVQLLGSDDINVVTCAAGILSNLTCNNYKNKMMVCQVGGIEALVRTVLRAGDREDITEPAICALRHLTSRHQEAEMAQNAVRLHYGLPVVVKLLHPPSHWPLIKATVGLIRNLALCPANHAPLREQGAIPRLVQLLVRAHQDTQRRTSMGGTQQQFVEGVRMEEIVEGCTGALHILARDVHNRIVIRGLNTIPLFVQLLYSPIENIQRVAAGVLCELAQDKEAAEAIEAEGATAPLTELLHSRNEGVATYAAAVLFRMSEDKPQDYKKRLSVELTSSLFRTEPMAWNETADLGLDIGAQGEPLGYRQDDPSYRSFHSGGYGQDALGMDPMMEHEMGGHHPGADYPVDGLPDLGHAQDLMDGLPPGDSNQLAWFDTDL
Summary of the method: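 Colo320 and HCT116 cells (with 4T1) were treated for 16 h with DMSO vehicle or 1, 10 or 20 μM compound. Nuclei were isolated and digested with hypotonic and digestion buffers, and nuclear protein was quantified by Bradford. 800 μg nuclear extract was immunoprecipitated overnight at 4°C with 3.5 μg anti-BCL9, with normal rabbit IgG as negative control, then immunoblotted.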

[1] = molecular target: T2, β-catenin complexes with E-cadherin (Homo sapiens, UniProt P35222); assay: β-catenin Co-IP assay in DLD-1 cells; type: cell-based
T2 sequence (P35222 2-781 limits assumed): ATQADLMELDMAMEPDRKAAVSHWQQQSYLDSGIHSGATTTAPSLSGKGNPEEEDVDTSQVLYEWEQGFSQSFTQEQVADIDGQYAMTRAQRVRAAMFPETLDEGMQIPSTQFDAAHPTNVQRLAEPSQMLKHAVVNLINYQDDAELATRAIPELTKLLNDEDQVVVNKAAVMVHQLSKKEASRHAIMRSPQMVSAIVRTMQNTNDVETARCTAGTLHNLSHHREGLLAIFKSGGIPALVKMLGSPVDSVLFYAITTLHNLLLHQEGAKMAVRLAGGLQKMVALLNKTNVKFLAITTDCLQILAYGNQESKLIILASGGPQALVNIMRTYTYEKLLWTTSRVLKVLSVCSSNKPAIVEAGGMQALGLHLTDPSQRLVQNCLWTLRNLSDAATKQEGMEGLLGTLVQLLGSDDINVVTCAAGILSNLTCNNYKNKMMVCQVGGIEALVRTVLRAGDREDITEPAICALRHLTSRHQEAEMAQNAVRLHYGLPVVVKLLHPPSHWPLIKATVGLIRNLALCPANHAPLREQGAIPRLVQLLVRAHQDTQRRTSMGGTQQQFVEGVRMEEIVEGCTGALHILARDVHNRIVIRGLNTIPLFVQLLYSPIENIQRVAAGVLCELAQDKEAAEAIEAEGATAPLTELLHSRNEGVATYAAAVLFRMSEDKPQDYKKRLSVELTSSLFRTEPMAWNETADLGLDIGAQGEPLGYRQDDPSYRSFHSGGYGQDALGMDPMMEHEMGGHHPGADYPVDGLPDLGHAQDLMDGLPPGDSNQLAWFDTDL
T2 sequence (P12830 155-882 partner): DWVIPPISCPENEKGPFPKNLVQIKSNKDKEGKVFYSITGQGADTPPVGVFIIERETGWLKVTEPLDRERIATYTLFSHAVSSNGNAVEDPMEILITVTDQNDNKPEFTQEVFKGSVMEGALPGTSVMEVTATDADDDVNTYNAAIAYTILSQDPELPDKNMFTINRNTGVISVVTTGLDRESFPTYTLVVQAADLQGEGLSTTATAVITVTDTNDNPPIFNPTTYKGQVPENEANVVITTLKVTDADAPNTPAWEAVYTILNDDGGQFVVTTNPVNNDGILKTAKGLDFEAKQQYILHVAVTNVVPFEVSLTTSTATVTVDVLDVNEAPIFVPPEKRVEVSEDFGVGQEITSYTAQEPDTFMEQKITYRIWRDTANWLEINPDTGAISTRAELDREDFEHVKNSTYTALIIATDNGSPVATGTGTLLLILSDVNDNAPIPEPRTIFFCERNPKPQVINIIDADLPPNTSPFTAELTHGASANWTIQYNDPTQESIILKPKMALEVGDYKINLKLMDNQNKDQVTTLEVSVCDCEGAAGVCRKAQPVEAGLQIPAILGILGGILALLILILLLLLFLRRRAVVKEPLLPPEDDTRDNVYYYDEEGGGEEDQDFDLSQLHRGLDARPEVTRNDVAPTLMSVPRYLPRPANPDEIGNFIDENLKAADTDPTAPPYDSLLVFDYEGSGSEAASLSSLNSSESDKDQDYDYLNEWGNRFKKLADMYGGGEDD
Summary of the method: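 DLD-1 cells treated 16 h with DMSO vehicle or 1, 10 or 20 μM compound, then lysed in whole-cell lysis buffer. 800 μg extract incubated with 3.5 μg anti-β-catenin, with normal rabbit IgG as negative control. Protein G magnetic beads added for 1 h at 4°C, washed four times (150 mM NaCl) and eluted in reducing buffer. 2% input included. Immunoblotting used chemiluminescence and actin-normalised densitometry.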

[2] = test system: Wnt target genes AXIN2 and CD44; assay: RT-qPCR of Wnt target genes in Colo320 and HCT116 cells; type: cell-based, human; conditions: 10 or 20 μM for 6, 24, and 48 hours
Summary of the method: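 Colo320 and HCT116 cells treated with DMSO vehicle or 10 or 20 μM compound for 6, 24 and 48 h. Total RNA isolated with TRIzol, reverse-transcribed, and SYBR Green qPCR run. Expression normalised to B2M and PMM1 or GAPDH by the ΔΔCT method.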

AXIN2, CD44, PARP, ABC = assay: Immunoblots of β-catenin–dependent cell lines Colo320 and HCT116; type: cell-based, human; conditions: Colo320 and HCT116, 24 and 48 hours
Summary of the method: (§1)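 HCT116 (McCoy's), Colo320 (RPMI 1640) and RKO (DMEM) were grown with 10% FBS at 37°C, 5% CO2, with DMSO as vehicle. Membranes were probed overnight at 4°C with primary antibodies in blocking buffer, then HRP secondary, and detected by chemiluminescence. Densitometry was normalized to actin.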

AXIN2, CD44, PARP = assay: Immunoblots of β-catenin–independent cell line RKO; type: cell-based, human; conditions: RKO cells
Summary of the method: as §1

[3] = test system: Wnt transcriptional activity; assay: Dual-luciferase Wnt reporter assay in Colo320 and HCT116 cells; type: cell-based, human; conditions: 16 hours, versus vehicle
Summary of the method: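 Stable reporter cells came from lentiviral transduction: firefly luciferase under a 7XTCF promoter and Renilla luciferase under an EF1alpha promoter. 30,000 cells/well were treated 16 h with DMSO vehicle or increasing compound concentrations. Firefly and Renilla signals were read by Dual-Glo, in triplicate.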

Colo320 and HCT116 cells = assay: Proliferation assay, β-catenin–dependent cell lines; type: cell-based, human; conditions: 5, 10, or 20 μM; 24, 48, 72, and 96 hours
Summary of the method: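 Colo320, HCT116 and RKO cells were seeded in triplicate at 3000 cells/well and treated with DMSO vehicle or 5, 10 or 20 μM compound. Proliferation was measured by CellTiter-Glo 2.0 luminescence, relative to the respective baseline readings.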

HCT116 cells = assay: Fluorescent staining of lipids and cholesterol in HCT116 cells; type: cell-based, human; conditions: treated for 24 and 48 hours
Summary of the method: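 HCT116 cells in glass-bottomed dishes treated with vehicle or 20 μM compound for 4, 8, 24 and 48 h. Fixed in 4% paraformaldehyde, stained with 2 μM BODIPY 493/503 for 15 min plus DAPI (1 μg/ml). Cholesterol stained with a filipin III kit. For localisation at 48 h, filipin was combined with anti-SERCA-ATPase (ER) or LipidSpot (lipid droplets). Imaged with a ×40 dry objective.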

[4] = molecular target: human CTNNB1 region 141-305 (short protein) (human) (UniProt P35222); assay: ITC
[5] = molecular target: T3, full-length recombinant β-catenin (1 to 781 amino acids, 88 kDa) (human, UniProt P35222 1-781); assay: AlphaScreen or HTRF
T3 sequence: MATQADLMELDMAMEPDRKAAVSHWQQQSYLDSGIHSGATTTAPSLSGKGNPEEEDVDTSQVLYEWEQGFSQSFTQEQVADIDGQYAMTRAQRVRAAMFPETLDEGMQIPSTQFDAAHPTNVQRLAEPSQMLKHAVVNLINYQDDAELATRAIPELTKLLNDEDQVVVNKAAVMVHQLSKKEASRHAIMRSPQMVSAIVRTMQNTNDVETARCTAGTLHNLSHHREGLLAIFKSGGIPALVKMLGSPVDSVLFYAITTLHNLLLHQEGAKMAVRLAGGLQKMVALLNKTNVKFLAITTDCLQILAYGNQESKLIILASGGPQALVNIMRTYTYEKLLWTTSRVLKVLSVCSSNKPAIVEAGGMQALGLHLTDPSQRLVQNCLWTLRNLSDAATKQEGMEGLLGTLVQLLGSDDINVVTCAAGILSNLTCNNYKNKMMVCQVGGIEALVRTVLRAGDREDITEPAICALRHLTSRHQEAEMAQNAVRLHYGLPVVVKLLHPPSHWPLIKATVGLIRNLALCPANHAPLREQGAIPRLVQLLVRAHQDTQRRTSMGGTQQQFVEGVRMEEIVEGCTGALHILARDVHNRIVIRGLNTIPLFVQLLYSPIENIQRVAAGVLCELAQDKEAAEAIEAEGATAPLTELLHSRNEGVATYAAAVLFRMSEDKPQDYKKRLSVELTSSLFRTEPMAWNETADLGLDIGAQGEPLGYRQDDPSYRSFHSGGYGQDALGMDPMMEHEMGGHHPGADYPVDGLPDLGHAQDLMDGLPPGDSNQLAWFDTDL

Molecule: CC(C)c1cc(C(C)C)c(CC(=O)NS(=O)(=O)Oc2c(C(C)C)cccc2C(C)C)c(C(C)C)c1 [avasimibe]
- effect of addition of cholesterol on viability (HCT116 and Colo320 cells): did not affect the viability
- cell viability compared to vehicle controls (HCT116 and Colo320 cells): significantly reduced cell viability

Molecule: O=C(Nc1ccccc1Oc1nc2ccccc2n2cnnc12)c1cccs1 [C-2]
- concentration inhibiting β-catenin/BCL9 complexes in Co-IP (β-catenin/BCL9 complexes): 1 µM
- disruption of β-catenin complexes with E-cadherin [1]: Neither compound disrupted the ability of β-catenin to form complexes with E-cadherin
- expression of AXIN2 and CD44 mRNAs [2]: significantly inhibited the expression of AXIN2 and CD44 mRNAs
- PARP cleavage (AXIN2, CD44, PARP, ABC): increased the cleavage of poly(adenosine diphosphate–ribose) polymerase (PARP)
- abundance of active β-catenin (ABC) (AXIN2, CD44, PARP, ABC): decreased abundance of “active” dephosphorylated β-catenin
- protein expression of AXIN2 and CD44 (AXIN2, CD44, PARP, ABC): significantly decreased the protein expression of AXIN2 and CD44
- PARP cleavage (AXIN2, CD44, PARP): minor PARP cleavage at 10 and 20 μM
- expression of AXIN2 or CD44 protein (AXIN2, CD44, PARP): did not affect their expression of AXIN2 or CD44 protein
- inhibition of Wnt signaling (firefly/renilla luciferase ratio) [3]: significantly inhibited Wnt signaling
- proliferation (Colo320 and HCT116 cells): significantly reduced the proliferation

Molecule: COc1ccc(C)cc1CN1CCC(c2cc3ncccc3cn2)CC1 [C-3]
- concentration inhibiting β-catenin/BCL9 complexes in Co-IP (β-catenin/BCL9 complexes): 20 µM

Molecule: CCN(CC)CCO[C@H]1CC[C@@]2(C)C(=CC[C@@H]3[C@@H]2CC[C@]2(C)C(=O)CC[C@@H]32)C1.Cl [U-18666A]
- intracellular lipids (BODIPY) (HCT116 cells): substantial intracellular lipid accumulation

Molecule: O=C1[C@H](Cc2ccc(O)cc2)N2C(=O)CCN(C(=O)NCc3ccccc3)[C@H]2CN1Cc1cccc2ccccc12 [ICG-001, reference compound]
- inhibition of Wnt signaling (firefly/renilla luciferase ratio) [3]: significantly inhibited Wnt signaling
- cell viability compared to vehicle controls (HCT116 and Colo320 cells): significantly reduced cell viability

Molecule: CC[C@H](C)C(=O)O[C@H]1C[C@@H](C)C=C2C=C[C@H](C)[C@H](CC[C@@H]3C[C@@H](O)CC(=O)O3)[C@H]21 [lovastatin]
- effect of addition of cholesterol on viability (HCT116 and Colo320 cells): did not affect the viability
- cell viability compared to vehicle controls (HCT116 and Colo320 cells): significantly reduced cell viability

Molecule: nonbiotinylated BCL9-HD2 peptide
- Kd [4]: 2740 nM

B1: N-terminal biotinylated BCL9-HD2 peptide (peptide)
peptide: Biotin-LSQEQLEHRERSLQTLRDIQRM
- binding result [5]: binds
